Holding throughout (assay type): functional, cell-based
Assay [1] has as its system NCI-H520. Briefly: In vitro growth inhibition by the compound was determined in human H520 tumor cell lines. Put shortly:
(§1)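 ID50 (µM) for growth inhibition of human tumor lines: HCT-8 colon adenocarcinoma and the H23, AH125 and H520 non-small cell lung carcinomas. Reported as mean ± SEM of at least four experiments, or as the average of at least two separate experiments.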

Assay [2] has as its system L1210 (PtR4). Briefly: In vitro growth inhibition by the compound was determined in cisplatin-resistant murine L1210PtR4 cell lines. Conditions: Mus musculus. Put shortly: (§2)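 Growth inhibition of murine leukemia lines (cisplatin-resistant variants and cisplatin-sensitive L1210S, P388S) followed a published procedure, read out as ID50. Values are mean ± SEM of 3 to 17 separate experiments, or averages of at least two experiments. Each experiment's value was the mean of duplicates.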

Assay [3] concerns HCT-8. Briefly: In vitro growth inhibition by the compound was determined in human HCT-8 tumor cell lines. Put shortly: as §1
In assay [4] the test system is P388/S. Briefly: In vitro growth inhibition by the compound was determined in cisplatin-sensitive murine P388S cell lines. The note with it: Mus musculus. The method in brief: as §2
For assay [5], the system named is NCI-H23. Briefly: In vitro growth inhibition by the compound was determined in human H23 tumor cell lines. Put shortly:
as §1

For assay [6], the system named is P388PtR4. Put plainly: In vitro growth inhibition by the compound was determined in cisplatin-resistant murine P388PtR4 cell lines. The note with it: Mus musculus. The method in brief: as §2
The subject of assay [7] is L1210. Briefly: In vitro growth inhibition by the compound was determined in cisplatin-sensitive murine L1210S cell lines. The note with it: Mus musculus. The method in brief:
as §2

Assay [8] has as its system L1210 (DACH). Briefly: In vitro growth inhibition by the compound was determined in cisplatin-resistant murine L1210DACH cell lines. Conditions: Mus musculus. Put shortly:
as §2

Assay [9] relates to L1210 (DDP5). Briefly: In vitro growth inhibition by the compound was determined in cisplatin-resistant murine L1210DDP5 cell lines. The note with it: Mus musculus. Put shortly: as §2
Assay [10] relates to AH125 cell line. Briefly: In vitro growth inhibition by the compound was determined in human AH125 tumor cell lines. The method in brief: as §1

CI-973: the ID50 stood at 3900 nM in [1]; 5400 nM in assay [2]; 4200 nM in [3]; 220 nM in assay [4]; 3900 nM in [5]; 3700 nM in assay [6]. In addition, the ID50 in [7] came to 1400 nM; in assay [8], 3600 nM; in [9], 8600 nM.
As for “mu-(1,5-pentanediamine-N,N')bis-(aminedioato(2-)-O,O'platimum (II))”, the ID50 in [1] amounted to 1830 nM; in assay [2], 13000 nM; in [3], 4420 nM; in [10], 3680 nM; in assay [4], 2060 nM; in assay [5], 1480 nM. The ID50 is 16000 nM in [6], 3830 nM in [7], 9490 nM in assay [8] and 17200 nM in assay [9].
CISPLATIN: the ID50 in [1] came to 470 nM; in assay [2], 19100 nM; in [3], 1300 nM; in assay [10], 700 nM; in assay [4] it was 700 nM; in [5], 310 nM. Also, the ID50 in assay [6] was determined as 23300 nM; in [7] it was 920 nM; in assay [8], 2100 nM; in assay [9], 16100 nM.
Take “0-Hexyl-1,3-diamine-platinum 2,2-dichloride”: the ID50 worked out at 190 nM in assay [2]; 210 nM in assay [4]; 2260 nM in [6]; 210 nM in [7]; 9500 nM in assay [8]; 380 nM in assay [9].
“mu-(1,7-Heptanediamine-N,N')bis-(cis-aminedichloroplatimum (II))”: the ID50 in assay [2] was 730 nM; in assay [3], 100 nM; in assay [10], 120 nM; in [4], 140 nM; in assay [5], 30 nM; in assay [6] it was 910 nM. For the same substance, the ID50 in assay [7] worked out at 220 nM; in [8] it was 500 nM; in [9], 1230 nM.
As for “mu-(1,7-nanodiamine-N,N')bis-(cis-aminedichloroplatimum (II))”, the ID50 in assay [1] came out at 140 nM; in assay [2], 2200 nM; in [3], 190 nM; in assay [10], 260 nM; in assay [4], 210 nM; in [5], 56 nM. The ID50 in assay [6] is 3200 nM; in assay [7] it was 290 nM; in assay [8], 1600 nM; in assay [9] it was 2800 nM.

(Values after ChEMBL document CHEMBL1126100, “Anticancer activity in murine and human tumor cell lines of bis(platinum) complexes incorporating straight-chain aliphatic diamine linker groups” (J Med Chem, 1992).)
